In the library only some 3.6% were active in any assay of this set; here they are far more common.
GRIN3A LBD mod: modulators (binders) of human NR3A ligand-binding domain | NR3A LBD differential scanning fluorimetry, Tm shift; 0% = protein alone, 100% = glycine-bound protein | Tm shift relative to glycine control, % at 25 µM | hit rate 2.5% among 340,000 | AID 1259313;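 active = melting temperature shift of at least 10% of the positive control shift, at one fixed dose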
DNA FID counter: counter-screen for HCV NS3 helicase inhibitors: DNA intercalator displacement; DNA fluorescent intercalator displacement, fluorescence; inhibition, % at 7.9 µM; hit rate 0.17% among 290,000; AID 1845; in the data active = inhibition above about 37%;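 note: 0% = vehicle and 100% = reference compound; higher means more ethidium bromide displaced from hairpin DNA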
EBNA-1 inh: blocks EBNA-1 binding to DNA; EBNA-1 DNA binding, fluorescence polarization; inhibition, % at 14.8 µM; hit rate 0.34% among 300,000; AID 1950; in the data active = inhibition above about 28%
FGF22 binding: FGF22 (human) thermal shift binding. Q9HCT0. recombinant FGF22 thermal shift, SYPRO orange fluorescence; percent of sucrose octasulfate shift, DMSO zero. activity (Tm shift, normalised), % at 9.99 µM. hit rate 1.5% among 340,000;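 active = mean Tm shift, scaled 0 neutral to 100 positive control, at about 1.3% or above, every replicate too, limit read from the data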
Target sequence (Q9HCT0 whole entry, looked up): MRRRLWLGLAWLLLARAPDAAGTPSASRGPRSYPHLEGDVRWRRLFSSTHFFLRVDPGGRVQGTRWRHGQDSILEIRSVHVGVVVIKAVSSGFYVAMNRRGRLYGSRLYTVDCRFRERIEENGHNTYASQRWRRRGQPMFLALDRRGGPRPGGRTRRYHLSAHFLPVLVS
ZTA counter: ZTA (EBV) inhibition in EBNA-1 counter-screen; inhibition, % at 11 µM; hit rate 0.15% among 320,000; ZTA-DNA binding, fluorescence polarization; AID 2234; P03206; in the data active = inhibition above about 33%
Target sequence (P03206 whole entry, looked up): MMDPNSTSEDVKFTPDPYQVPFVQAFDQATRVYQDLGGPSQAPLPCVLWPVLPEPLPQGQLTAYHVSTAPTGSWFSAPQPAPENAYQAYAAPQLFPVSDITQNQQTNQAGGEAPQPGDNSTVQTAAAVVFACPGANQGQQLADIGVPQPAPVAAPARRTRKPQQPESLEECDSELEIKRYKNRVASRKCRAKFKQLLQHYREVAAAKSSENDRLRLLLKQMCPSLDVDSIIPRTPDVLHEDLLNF
NS3 helicase inh: inhibitors of Hepatitis C virus NS3 helicase. NS3 helicase DNA unwinding, Cy5 molecular beacon fluorescence. inhibition, % at 10.9 µM. hit rate 0.56% among 290,000. AID 1800;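 active = inhibition above the mean of all tested compounds plus 3 SD, set per campaign, cut at about 35% in these data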;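 note: 0% = DMSO wells and 100% = thioflavine S control wells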
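Control set: DMSO versus 110 µM thioflavine S; Material: NS3 helicase fragment of HCV; Measured by: Cy5 fluorescence at 0 and 60 min, beacon hairpin quenching; Read-out basis: percent inhibition from t60/t0 fluorescence ratio; Times: reaction time 60 min, 25 °C; Repeats: single replicate; Compound dosing: single dose, 10.9 µM nominal final, DMSO 0.8% final.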
The depositor's hits bear a star; . = not tested or not shown; ! = not confirmed by another sample.

SMILES | GRIN3A LBD mod | DNA FID counter | EBNA-1 inh | FGF22 binding | ZTA counter | NS3 helicase inh
CCN(CC)c1ccc(C=C2C(=O)OC3(CCCC3)OC2=O)cc1 | 23* | 1 | -2 | . | 4 | 7
O=C(Nc1ccc(Cl)c(Cl)c1)N[C@H]1CC[C@H](CCn2cc(C3CCCC3)nn2)O[C@H]1CO | . | . | . | 1 | . | .
CC(C)[C@H](NC(N)=O)C(=O)Nc1ccc(Oc2ccccc2)cc1 | -1 | -5 | -1 | 43* | -4 | 1
Cc1cc(=O)[nH]c(=O)n1Cc1ccccc1 | -2 | -3 | -10 | 43* | -4 | 2
Cc1ccc(NC(=O)c2ccc(NCCc3ccccc3)c([N+](=O)[O-])c2)cc1F | -6 | 0 | -3 | . | -11 | 18
C=CCc1ccccc1OCC(=O)OCCNC(=O)c1cccnc1 | 20* | -3 | 4 | . | -8 | -5
CCn1cc(/C=N\NC(=O)c2ccc3c(c2)c(C)c(C)n3Cc2ccccc2)c(C)n1 | 19* | -22 | -11 | . | 3 | -3
C[C@H]1CN([C@@H](C)CO)C(=O)c2cc(NC(=O)C3CC3)ccc2O[C@@H]1CN(C)Cc1ccccc1 | . | . | . | 0 | . | .
COc1cccc(-c2c(-c3cc(OC)cc(OC)c3)n(C)c3ccc(-c4ccc(OC)nc4)cc23)c1 | 2 | . | . | 44* | -15 | .
C[C@H]1CCCCO[C@H](CN(C)S(=O)(=O)c2ccc(F)cc2)[C@@H](C)CN([C@@H](C)CO)C(=O)c2cc(NC(=O)Nc3ccccc3)ccc2O1 | . | . | . | 0 | . | .
O=C1NC(NS(=O)(=O)c2ccccc2)(C(F)(F)F)C(=O)N1c1ccc(F)cc1 (stereo unspecified) | 16* | -2 | 4 | . | 5 | -13
O=C(N[C@@H]1CC[C@H](CCn2cc(C3(O)CCCC3)nn2)O[C@H]1CO)C1CCCC1 | . | . | . | 0 | . | .
CCCC(=O)Nc1ccc2c(c1)C(=O)N(C)[C@H]1CC[C@@H](CC(=O)NC3CCCC3)O[C@H]1CO2 | . | . | . | 0 | . | .
CCOc1cccc(C2C(C(=O)c3ccc(C)o3)=C(O)C(=O)N2Cc2ccncc2)c1 (stereo unspecified) | 2 | -30 | -3 | . | 16 | 9
CC1=C(C(=O)Nc2ccccc2)C(c2ccc(O)cc2)N2C(=O)CSC2=N1 (stereo unspecified) | 12* | -3 | 3 | . | -10 | 20
N#Cc1nc(-c2ccc(F)cc2)oc1N1CCN(C(=O)c2ccco2)CC1 | -2 | -30 | 11 | 0 | 5 | 0
CCOC(=O)C1=C(C)OC(N)=C(C#N)C1c1ccsc1 (stereo unspecified) | 11* | -4 | 5 | 0 | 7 | 4
CCNC(=O)[C@H]1[C@H](CO)[C@H]2Cn3c(ccc(C4=CCCC4)c3=O)[C@@H]1N2Cc1cccnc1 | . | . | . | 0 | . | .
COc1ccc(NC(=O)Nc2ccc3c(c2)C(=O)N([C@@H](C)CO)C[C@H](C)[C@H](CN(C)Cc2ccncc2)OCCCC[C@@H](C)O3)cc1 | . | . | . | -1 | . | .
NS(=O)(=O)c1ccc(N/C=C\C(=O)c2ccncc2)cc1 | -1 | 1 | -21 | 43* | -18 | -1
COc1ccc2c(c1)sc1nc(-c3ccccc3)cn12 | 20* | -9 | -2 | . | -22 | -6
CCOC(=O)c1ccc(NC(=O)Nc2ccc(F)cc2)cc1 | 35* | 4 | 2 | . | 7 | 4
C[C@@H]1CN([C@H](C)CO)C(=O)Cc2cc(NC(=O)Nc3cccc4ccccc34)ccc2O[C@H]1CN(C)C(=O)Nc1ccc(F)cc1 | . | . | . | 0 | . | .
Cc1cccn2cc(-c3cccc(NC(=O)c4cccs4)c3)nc12 | 23* | 6 | 10 | 0 | 7 | -4
COc1ccccc1Nc1nc(-c2ccc3c(c2)NC(=O)CO3)cs1 | 32* | -11 | -2 | 1 | 9 | -8
COc1ccc(Cl)cc1NC(=S)NCCSc1ccc(C)cc1 | 25* | -7 | 3 | 0 | 4 | -14

High-throughput results (PubChem)
